High-throughput results: PubChem BioAssay, several laboratories
Yeast growth inh: reduces growth of yeast BB579 in restrictive medium. S. cerevisiae BB579 growth, OD615, 48 h. inhibition, % at 10 µM. hit rate 0.51% among 140,000;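 active = inhibition above a set limit, 3 SD over the mean compound inhibition, cut at about 44% in these data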
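Test system: DeaD yeast strain BB579 / Buffer or medium: restrictive glucose-based CSMM-D medium / Doses: single 10 µM dose / Schedule: 4 h cell preincubation, 48 h compound exposure, 30 °C humidified / Technique: culture absorbance at 615 nm / Controls: amphotericin B positive control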
Measles CPE: protection of cells from measles virus; Measles virus-infected cells, CPE protection, absorbance; protection (pct of control), % at 4 µM; hit rate 1.5% among 140,000; AID 841; in the data active = protection mostly above about 24%, no sharp cut-off; inactive = mostly below about 26%
Yeast life ext: extends the lifespan of yeast; S. cerevisiae growth with nicotinamide, OD615; deaD strain in restrictive glucose medium; inhibition of the nicotinamide effect, % at 10 µM; hit rate 0.68% among 130,000; AID 775;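 active = inhibition above a set limit, placed 3 SD over the median of all compounds, cut at about 26% in these data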;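 also: 0% = nicotinamide-treated wells and 100% = cells grown without nicotinamide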
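Assay system: DeaD-strain S. cerevisiae. Medium: CSMM-D glucose medium, restrictive. Reagent: nicotinamide, 1.5 mM, co-present with compound. Compound: 10 µM single point, 0.25% DMSO. Schedule: culture preincubation 4 h, compound exposure 48 h, both 30 °C. Detection: absorbance at 615 nm.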
RAM inhibit: blocks the yeast RAM network | S. cerevisiae dse1pr::URA3 reporter, 5-FOA growth OD615, 2 d; analog-sensitive cbk1-as2 kinase mutant strain | inhibition, % at 50 µM | hit rate 1.8% among 190,000 | AID 868;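 active = inhibition above a set limit, 3 SD over mean compound inhibition, cut at about 8.4% in these data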;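 also: 0% = DMSO-only wells with no growth and 100% = 10 µM 1-NA-PP1 full growth; inhibition rescues growth on 5-FOA so higher OD means more RAM inhibition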
* marks the source's active call; other numbers are inactive results; . = no result shown. Rows were chosen to be rich in hits. Some 3.6% of all compounds tested hit in one or more screens of this group.

SMILES	Yeast growth inh	Measles CPE	Yeast life ext	RAM inhibit
O=C(O)CN1C(=O)/C(=C/c2ccc(SCc3ccccc3)o2)SC1=S	.	.	.	7
O=C(/C=C/c1ccc2c(c1)OCO2)NCCSCc1cccc(Cl)c1	-19	3	-12	9.0*
CCCc1nnc(NC(=O)CCC(=O)N2CCN(CCn3c(C)ccc3C)CC2)s1	-32	31*	-8	2
CCSc1nc(C2CC2)cc(-c2cccs2)c1C#N	-14	5	-12	2
CC(=O)Nc1ccc(NC(=O)C2CCCN2/C=C/C(=O)C(F)(F)F)cc1 (configuration not stated)	.	.	.	0
Cc1ccc(C(=O)N/N=c2\sc3ccccc3n2C)cc1	7	27	-5	1
COc1ccc(NC(=S)NC(NC(=O)/C=C/c2ccccc2)C(Cl)(Cl)Cl)cc1 (configuration not stated)	-41	9	-12	7
Cc1cc(C(=O)N/N=C/c2cccc([N+](=O)[O-])c2O)n[nH]1	44*	17	-3	3
CCOC(=O)C1=C(C)NC2=C(C(=O)CC(c3ccc(OC)c(OC)c3)C2)C1c1ccc(C)o1 (configuration not stated)	17	5	-24	0
Cc1ccc(C)c(-n2c(SCC(=O)NC(C(=O)O)C(C)C)nnc2-c2cccc(Cl)c2)c1 (configuration not stated)	.	.	.	0
CCC(C(=O)OCC(=O)Nc1cccc(C(C)=O)c1)c1ccccc1 (configuration not stated)	.	.	.	3
CCCN(C(=O)COc1ccc(Cl)cc1Cl)c1c(N)n(Cc2ccccc2)c(=O)[nH]c1=O	.	.	.	2
C#CCn1c(S(=O)(=O)Cc2ccc(F)cc2)nc(-c2ccccc2)c1-c1ccccc1	-38	52*	-1	5
COc1c(Cl)cc(C(=O)Nc2ccccc2-c2ccccc2)cc1Cl	-26	5	-28	8.7*
CN1CCC(=NNC(=O)C(=O)NC2CCCCC2)CC1	-42	1	-3	-1
CC(=O)Nc1ccc(NS(=O)(=O)c2cc([N+](=O)[O-])ccc2C)cc1	.	.	.	1
COc1ccccc1NS(=O)(=O)c1ccc(Cl)c(NC(=O)c2sc3cc(Cl)ccc3c2Cl)c1	.	.	.	9.0*
Cc1ccc(-c2nc3sc4c(N)ncnc4c3c3c2CCCC3)cc1	-19	25*	1	5
COc1ccc(-n2c(=O)/c(=C\c3cccs3)s/c2=C(/C#N)C(=O)N2CCN(C)CC2)cc1	.	.	.	-1
Cc1ccc(S(=O)(=O)CC(=O)Nc2ccc(S(=O)(=O)Nc3onc(C)c3C)cc2)cc1	-2	17	-2	1
COc1ccccc1/C=C1\SC(=S)N(CC(=O)Nc2nnc(C)s2)C1=O	.	.	.	4
Cc1ccc(-n2nnnc2SCC(=O)NC(C(=O)O)(c2ccccc2)c2ccccc2)cc1C	.	.	.	6
COCCNC(=O)CSc1nnc(-c2ccccc2F)n1Cc1ccccc1	.	.	.	-1
O=c1c2c3c(sc2nc2n1CCC2)CCC3	15	36*	-18	5
Cc1ccc2cc3cc(C(=O)NCc4ccc5c(c4)OCO5)oc3nc2c1	-23	34*	-8	0
SMILES	Yeast growth inh	Measles CPE	Yeast life ext	RAM inhibit
Cn1cccc1C(=O)C(=O)Nc1ccc(Cl)cc1	-31	41*	-14	-1
CC(C)NC(=S)N1CCN(c2ncccn2)CC1	-42	8	1	1
S=C(NCc1ccccc1)N1CCN(c2cccc(Cl)c2)CC1	.	.	.	8.5*
CCOc1ccc(C(=O)Nc2ccc3c(c2)OCCO3)cc1OC	-61	13	-10	8.5*
Cc1ccc(NC(=O)c2cc(NC(=O)CCC(=O)O)ccc2N2CCCCC2)cc1	-31	8	-9	9.0*
S=c1[nH]nc(-c2cccnc2)n1Cc1ccccc1	-26	50*	-16	2
COC(=O)c1c(NC(=O)CN2C(=O)C(=O)N(CC(C)C)C2=O)sc2c1CCCCC2	-34	23	1	3
CCOC(=O)CSc1nc2sc3c(c2c(=O)n1C1CCCCC1)CCN(C)C3	11	4	.	-1
O=C(NCC1CCCO1)C(c1cccs1)N(Cc1ccccc1)C(=O)c1ccc(-c2ccccc2)[nH]1 (configuration not stated)	-35	11	2	10*
C=CCn1c(=O)[nH]c2cc(C(=O)N3CCN(c4ccc(C(C)=O)cc4)CC3)ccc2c1=O	-46	7	55*	3
Cc1ccc(S(=O)(=O)N[C@@H](Cc2ccccc2)C(=O)CCl)cc1	-35	17	49*	-1
COc1cccc(N2C(=O)c3ccncc3C2=O)c1	-84	4	4	1
CCC(=O)Nc1cccc(-c2cnc3ccccc3n2)c1	-34	40*	-12	1
O=C(c1ccccc1)c1c[nH]c(C(=O)NNc2ccccc2)c1	.	.	.	3
CCC(C)NC(=O)C1CCN(S(=O)(=O)c2cccc3cccnc23)CC1 (configuration not stated)	49*	9	-7	1
CN1C(=O)c2cccc3c(Cl)ccc(c23)C1=O	61*	16	-9	0
CCOc1ccc2nc3c(cc2c1)CN(CCOC)C(=NC)S3	-31	29*	.	-1
Cc1ccc(-n2nnc(-c3ccnc4ccccc34)n2)cc1	.	.	.	3
COc1ccc(C2C(C(C)=O)=C(C)N=c3s/c(=C\c4ccco4)c(=O)n32)c(OC)c1 (configuration not stated)	-39	3	-5	3
O=S(=O)(Nc1ccc(-c2csc(-c3ccccc3)n2)cc1)c1ccc(F)cc1	69*	6	-23	6
Cc1ccc2nc(/C(C#N)=C\c3ccc(N4CCOCC4)o3)[nH]c2c1	-29	8	.	-1
Cc1ccc2cc(CN(Cc3cccs3)Cc3nnnn3CC3CCCO3)c(=O)[nH]c2c1 (configuration not stated)	-32	31*	2	0
CCCCC(=O)Nc1sc2c(c1C(=O)OCC)CCC(C=O)=C2Cl	-17	10	-1	9.2*
Cc1oc(-c2cccc3ccccc23)nc1CN1CCC[C@H]1CO	.	.	.	0
O=C(CNCc1cccs1)Nc1ccc(N2CCCCCC2)cc1	.	.	.	1
O=C(N/N=C/c1cccc([N+](=O)[O-])c1)C1CC(=O)N(c2ccc(Cl)cc2)C1 (configuration not stated)	-43	72*	-12	2
CCOC(=O)c1c(C)n(C)c2ccc(OC)c(NC(=O)CN3CCN(C(=O)c4ccco4)CC3)c12	-57	26*	-1	0
CCCc1[nH]nc2c1C(c1ccncc1)C(C#N)=C(N)O2 (configuration not stated)	-11	10	-3	-1
CCOc1cc(C(=O)Nc2ccc(NC(C)=O)cc2)ccc1OCC(=O)N1CCCCC1	-8	6	-3	2
CN(c1ccccc1)S(=O)(=O)c1cccc(NC(=O)Nc2ccc(Cl)cc2C#N)c1	-33	25*	2	1
